Results reported in article PMC3190987 (The Journal of Biological Chemistry, 2011).
Where two headings read alike, the source gives them in different places.

What was measured:
c-Jun [1] = molecular target: T1, c-Jun (Homo sapiens, UniProt P05412, S292Y); experiment: Isothermal titration calorimetry; type: binding; details: for ΔH / ΔGbind (ITC) / TΔS (ΔH − ΔG): ITC, 20 °C; for ΔH: pH 7, one-site model; for ΔGbind (ITC): calculated by Equation 4; for TΔS (ΔH − ΔG): calculated from ΔH and ΔGbind
T1 sequence (P05412 with tags, fused parts or gaps S292Y): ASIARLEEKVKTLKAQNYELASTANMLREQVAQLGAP
In short: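 VP-ITC at 20 °C in 10 mM potassium phosphate, 100 mM KF, pH 7. Syringe peptide at 175–250 μM was injected 25 × 5 μl into cell peptide at 10–40 μM; syringe and cell partners were also swapped. Each run was done at least twice. Isotherms fitted to a 1:1 one-site model for Kd and ΔH. ΔG calculated at 293.15 K; TΔS from ΔH and ΔG.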

c-Jun [2] = molecular target: T1, c-Jun; experiment: CD spectra of heterodimeric complexes with c-Jun; details: for θ222/θ208 (20 °C) / Fraction helical (fH): heterodimer with c-Jun; for θ222/θ208 (20 °C): CD, 150 μM total peptide, pH 7, 20 °C; for Fraction helical (fH): from θ222, 20 °C
In short: (§1)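 CD spectra of homodimeric or c-Jun heterodimeric samples, 150 μM total peptide, 10 mM potassium phosphate, 100 mM KF, pH 7, 1-mm cell. Scans 300–190 nm at 20 °C (pre- and post-melt) and at −8 °C. Converted to molar residue ellipticity, giving θ222/θ208. Fraction helicity taken from θ222 with k = 2.4 and T = 293 K.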

c-Jun-DHFR2 = experiment: Growth competition under PCA conditions; type: cell-based, Escherichia coli; details: M9 minimal media with trimethoprim and IPTG; A600 hourly, in duplicate
In short: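 Split murine DHFR complementation in E. coli: library peptide fused to DHFR fragment 1, c-Jun to fragment 2, both lac-driven. Strains came from single colonies on PCA plates with sequence-verified plasmids. Growth rates were monitored under selection in M9 minimal medium with ampicillin, chloramphenicol, kanamycin, trimethoprim and IPTG (1 mM induction).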

c-Jun [3] = molecular target: T1, c-Jun; details: heterodimer with c-Jun; cited from earlier work
[4] = homodimer; cited from earlier work
[5] = Thermal melts followed by CD at 222 nm, homodimers; type: physicochemical; details: homodimer; CD 222 nm, 150 μM total peptide, pH 7
In short: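 CD thermal denaturation at 222 nm, 150 μM total peptide, 10 mM potassium phosphate, 100 mM KF, pH 7. Started at −8 °C and stepped in 1 °C increments with a 30 s hold, signal averaged over 4 s per point. Tm obtained by least-squares fit to a two-state model (modified Gibbs-Helmholtz).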

[6] = CD spectra of peptides in isolation; type: physicochemical; details: for helicity in isolation: peptide in isolation, from θ222, 20 °C
In short: as §1

c-Jun [7] = molecular target: T1, c-Jun; experiment: CD dimer exchange experiment; type: binding; details: CD spectra, total peptide 150 μM
In short: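 Equilibrium mixing followed by CD in 10 mM potassium phosphate, 100 mM KF, pH 7. Spectra recorded for the c-Fos homodimer and for the test peptide–c-Jun heterodimer, each at 150 μM total peptide. Equal volumes of the two solutions were then mixed, keeping the final total peptide at 150 μM, and the spectrum was re-recorded.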

[8] = molecular target: c-Jun (37-residue leucine zipper peptide); experiment: ITC
[9] = molecular target: c-Jun (37-residue leucine zipper peptide); experiment: CD thermal denaturation

ASTDTLQAETDQLEDEKYALQTEIANLLKEKEKLGAP [c-Fos]
ΔH (c-Jun [1]): -0.8 ± 0.4 kcal/mol
ΔGbind (ITC) (c-Jun [1]): -6.1 ± 0.4 kcal/mol
TΔS (ΔH − ΔG) (c-Jun [1]): 5.3 ± 0.5 kcal/mol
θ222/θ208 (20 °C) (c-Jun [2]): 0.75
Fraction helical (fH) (c-Jun [2]): 3.6%
affinity for c-Jun by E. coli growth rate (c-Jun-DHFR2): lower affinity interaction
Tm (c-Jun [3]): 16 °C

ASIARLEEKVKTLKAQNYELASTANMLREQVAQLGAP [c-Jun]
Tm [4]: 24 °C

ASLDELQREIEQLEELNYALQKEIEDLQKQGAP [4hFosW]
loss of stability of complex with c-Jun relative to c-Jun-FosW (c-Jun [1]; ITC free energy of binding): around 1 kcal/mol
ΔH (c-Jun [1]): -14.1 ± 0.2 kcal/mol
ΔGbind (ITC) (c-Jun [1]): -8.8 ± 0.1 kcal/mol
TΔS (ΔH − ΔG) (c-Jun [1]): -5.3 ± 0.2 kcal/mol
θ222/θ208 (20 °C) (c-Jun [2]): 0.99
Fraction helical (fH) (c-Jun [2]): 60.4%
magnitude of the CD peak at 222 nm (c-Jun [2]; heterodimeric complex with c-Jun, 20 °C): approximately −112 millidegrees
gain in helicity of complex with c-Jun over c-Jun-FosW (c-Jun [2]; measured helicity by CD): ~25%
Tm [5]: 36 °C
gain in helicity in isolation relative to FosW [6]: ~7%
magnitude of the CD peak at 222 nm ([6]; homodimeric complex, 20 °C): approximately −87 millidegrees
ratio θ222/θ208 ([6]; peptide in isolation (homodimeric)): ~1.0
helicity in isolation [6]: 50.6%
affinity for c-Jun by E. coli growth rate (c-Jun-DHFR2): much improved affinity over c-Fos
specificity for c-Jun in the presence of c-Fos (c-Jun [7]): specific for c-Jun in the presence of c-Fos

ASLDELQAEIEQLEERNYALRKEIEDLQKQLEKLGAP [FosW]
ΔH (c-Jun [1]): -10.6 ± 0.2 kcal/mol
ΔGbind (ITC) (c-Jun [1]): -9.9 ± 0.1 kcal/mol
TΔS (ΔH − ΔG) (c-Jun [1]): -0.7 ± 0.2 kcal/mol
θ222/θ208 (20 °C) (c-Jun [2]): 1.0
Fraction helical (fH) (c-Jun [2]): 35.8%
helicity in isolation [6]: 43.7%
affinity for c-Jun by E. coli growth rate (c-Jun-DHFR2): much improved affinity over c-Fos

c-Fos (37-residue leucine zipper peptide)
Ka [8]: 38000 M⁻¹
Kd [9]: 26600 nM

Ac-ASLDELQAEIEQLEERNYALRKEIEDLQKQLEKLGAP-NH2 [FosW]
Ka [8]: 2.2e+07 M⁻¹
dH [8]: -10.6 kcal/mol
stoichiometry N [8]: 0.65
Kd [9]: 45 nM
Tm [9]: 63 °C

Ac-ASLDELQREIEQLEELNYALQKEIEDLQKQGAP-NH2 [4hFosW]
Ka [8]: 2.1e+06 M⁻¹
dH [8]: -14.1 kcal/mol
stoichiometry N [8]: 1.05
Kd [9]: 487 nM
Tm [9]: 49 °C
